Laboratory results reported in ChEMBL document CHEMBL4270599, “Synthesis of a 3'-C-ethynyl-β-d-ribofuranose purine nucleoside library: Discovery of C7-deazapurine analogs as potent antiproliferative nucleosides” (Eur J Med Chem, 2018).

Test system: Vaccinia virus
Experiment: Antiviral activity against Vaccinia virus Lederle infected in HELF cells assessed as inhibition of virus-induced cytopathogenicity
Format: functional, organism-based
Settings: Orthopoxvirus vaccinia
Outline: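 Confluent human embryonic lung fibroblast monolayers in 96-well plates were infected with 100 CCID50 of virus or, for VZV, 20 PFU, in the presence of varying compound concentrations. For HCMV/VZV-type assays, residual virus was removed after 1–2 h before compound addition. Cytopathicity or plaque formation was scored once complete in untreated infected controls. […] Highest concentration tested was 100 μM.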

| SMILES | EC50 [µM] |
| --- | --- |
| C#C[C@@]1(O)[C@@H](CO)O[C@@H](n2ccc3c(Cl)ccnc32)[C@@H]1O | > 100 |
| C#C[C@@]1(O)[C@@H](CO)O[C@@H](n2cc(Br)c3c(Cl)ccnc32)[C@@H]1O | > 100 |
| CC[C@@]1(O)[C@@H](CO)O[C@@H](n2cc(Cl)c3c(N)ncnc32)[C@@H]1O | 0.73 |
| C#C[C@@]1(O)[C@@H](CO)O[C@@H](n2cc(I)c3c(Cl)ccnc32)[C@@H]1O | > 100 |
| C#C[C@@]1(O)[C@@H](CO)O[C@@H](n2cc(Cl)c3c(Cl)ccnc32)[C@@H]1O | > 100 |
| Nc1nc2c(ncn2COCCO)c(=O)[nH]1 [ACYCLOVIR] | > 250 |
| Nc1nc2c(ncn2COC(CO)CO)c(=O)[nH]1 [GANCICLOVIR] | > 100 |
